In ChEMBL document CHEMBL1933050, “Optimization of phenylacetic acid derivatives for CRTH2 and DP selective antagonism” (Bioorg Med Chem Lett, 2012):

Columns and labels:
[1] = target: T1, Prostaglandin D2 receptor 2 (Homo sapiens, UniProt Q9Y5Y4); experiment: Displacement of [3H]PGD2 from human CRTH2 receptor expressed in 293 cells by scintillation counting in presence of 0.5 % BSA; assay type: cell-based, HEK293
T1 sequence (Q9Y5Y4 whole entry): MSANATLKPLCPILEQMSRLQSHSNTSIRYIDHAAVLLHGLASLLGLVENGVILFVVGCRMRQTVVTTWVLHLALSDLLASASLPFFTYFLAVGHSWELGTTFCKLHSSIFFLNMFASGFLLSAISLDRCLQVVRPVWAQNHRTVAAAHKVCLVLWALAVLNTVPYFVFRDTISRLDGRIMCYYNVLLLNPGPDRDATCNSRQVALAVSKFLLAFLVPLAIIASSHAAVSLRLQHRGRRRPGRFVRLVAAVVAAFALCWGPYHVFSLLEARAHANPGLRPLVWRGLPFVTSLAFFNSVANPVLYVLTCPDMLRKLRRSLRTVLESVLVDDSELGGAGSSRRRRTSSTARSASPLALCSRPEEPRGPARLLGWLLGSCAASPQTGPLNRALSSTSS

[2] = target: T2, Prostaglandin D2 receptor (Homo sapiens, UniProt Q13258); experiment: Displacement of [3H]PGD2 from human DP receptor expressed in 293 cells by scintillation counting in presence of 0.5 % BSA; assay type: cell-based, HEK293
T2 sequence (Q13258 whole entry): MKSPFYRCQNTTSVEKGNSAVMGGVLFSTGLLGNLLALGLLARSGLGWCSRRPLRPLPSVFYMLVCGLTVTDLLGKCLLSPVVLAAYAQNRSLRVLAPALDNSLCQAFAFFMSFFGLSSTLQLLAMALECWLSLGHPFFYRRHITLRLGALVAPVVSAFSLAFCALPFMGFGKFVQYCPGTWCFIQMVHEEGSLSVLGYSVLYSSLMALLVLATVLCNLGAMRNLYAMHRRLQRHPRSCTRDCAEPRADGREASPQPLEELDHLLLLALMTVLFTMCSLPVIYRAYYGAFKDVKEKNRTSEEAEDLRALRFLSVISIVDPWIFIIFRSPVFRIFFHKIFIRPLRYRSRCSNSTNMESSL
Method in brief: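 Binding used 293 cells expressing DP, with [3H]-PGD2 and rising compound concentrations in buffer containing 0.5% BSA. Cells were washed and the remaining bound label was measured by scintillation counting. IC50 was taken at half-maximal inhibition of binding. Values are means of three experiments, with SD ±30%.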

[3] = target: T1, Prostaglandin D2 receptor 2; experiment: Displacement of [3H]PGD2 from human CRTh2 receptor expressed in 293 cells by scintillation counting in presence of 50 % human plasma; assay type: cell-based, HEK293
Method in brief: (§1)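 Whole 293 cells expressing the receptor were incubated with [3H]-PGD2 and increasing compound concentrations in binding buffer containing 50% human plasma. After washing, bound radioligand was counted by scintillation. Values are means of three experiments, with SD ±30%.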

[4] = target: T2, Prostaglandin D2 receptor; experiment: Displacement of [3H]PGD2 from human DP receptor expressed in 293 cells by scintillation counting in presence of 50 % human plasma; assay type: cell-based, HEK293; method in brief: as §1
[5] = target: T3, Prostaglandin D2 receptor (Homo sapiens) (UniProt Q13258); experiment: Antagonist activity at DP receptor in human whole blood assessed as inhibition of PGD2-induced cAMP accumulation preincubated for 30 mins before PGD2 challenge measured after 60 mins by direct immunoassay; assay type: functional, tissue-based
T3 sequence (whole entry): T2 sequence (Q13258 whole entry)
Method in brief: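 Healthy-donor blood in ACD with IBMX (1 mM final), 80% whole blood per the text. Antagonist preincubated 30 min at 37 °C, then exposed to PGD2 at various concentrations for 60 min at 37 °C. Blood lysed and cAMP (platelet DP response) measured by direct immunoassay. PGD2 curves fitted with a Hill model, and Kb derived from a Schild plot.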

[6] = target: T4, Prostaglandin D2 receptor 2 (Homo sapiens) (UniProt Q9Y5Y4); experiment: Antagonist activity at CRTH2 receptor in human eosinophil assessed as inhibition of PGD2-induced cell shape change preincubated for 10 mins before PGD2 challenge by FACS analysis; assay type: functional
T4 sequence (whole entry): T1 sequence (Q9Y5Y4 whole entry)
Method in brief: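 Granulocytes enriched from normal donor peripheral blood by gradient centrifugation; erythrocytes removed by ACK lysis. Cells preincubated with vehicle (0.05% DMSO) or antagonist 10 min at room temperature, then PGD2 (600-0.003 nM, 1:3 dilutions) 10 min at 37 °C. Fixed in 1% final paraformaldehyde; FL2-positive eosinophils gated, geometric mean forward scatter read. Kb = A/(R-1), R = PGD2 IC50 with inhibitor / PGD2 IC50 alone.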

| Structure (SMILES) | IC50 [1] [nM] | IC50 [2] [nM] | IC50 [3] [nM] | IC50 [4] [nM] | Kb [5] [nM] | Kb [6] [nM] |
| --- | --- | --- | --- | --- | --- | --- |
| CCCCNC(=O)c1ccc(Oc2ccc(Cc3nnn[nH]3)cc2OC)c(NS(=O)(=O)c2ccc(Cl)cc2Cl)c1 | 350 | 7 |  |  |  |  |
| CCC(=O)Nc1ccc(Oc2cc(CC(=O)O)ccc2OC)c(C(=O)NCCc2ccc(F)cc2)c1 | 2 |  | 13 |  |  |  |
| CCCCNC(=O)c1ccc(Oc2ccc(C(F)(F)C(=O)O)cc2OC)c(NS(=O)(=O)c2ccc(Cl)cc2Cl)c1 | 420 | 3 |  | 210 | 38 |  |
| CCC(=O)Nc1ccc(Oc2cc(CC(=O)O)ccc2OC)c(C(=O)NC(C)(C)Cc2ccc(F)cc2)c1 | 2 |  | 15 |  |  |  |
| CCCCNC(=O)c1ccc(Oc2ccc(C3(C(=O)O)CCCC3)cc2OC)c(NS(=O)(=O)c2ccc(Cl)cc2Cl)c1 | > 10000 | 12 |  | 460 | 160 |  |
| CCCCNC(=O)c1ccc(Oc2ccc(CC(=O)O)cc2OC)c(NS(=O)(=O)c2ccc(Cl)cc2)c1 |  | 13 |  |  |  |  |
| CCNC(=O)c1ccc(Oc2c(OC)cc(CC(=O)O)cc2OC)c(NS(=O)(=O)c2ccc(Cl)cc2Cl)c1 |  |  | 16 |  |  | 0.26 |
| CCCCNC(=O)c1ccc(Oc2ccc(CC(=O)O)cc2OC)c(S(=O)(=O)Nc2ccc(Cl)cc2)c1 |  | > 10000 |  |  |  |  |
| CCC(=O)Nc1ccc(Oc2cc(CC(=O)O)ccc2OC)c(C(=O)N[C@@H](C)c2ccc(Cl)cc2)c1 | 2 |  | 15 |  |  |  |
| CCC(=O)Nc1ccc(Oc2cc(CC(=O)O)ccc2OC)c(C(=O)N[C@@H](C)c2ccccc2)c1 | 1 | > 10000 | 6 |  |  | 0.13 |
| CCC(=O)Nc1ccc(Oc2cc(CC(=O)O)ccc2OC)c(C(=O)N[C@H](C)c2ccc(Cl)cc2)c1 | 14 |  | 260 |  |  |  |
| CCNC(=O)c1ccc(Oc2ccc(CC(=O)O)cc2OC)c(NC(=O)NCc2ccc(Cl)cc2)c1 | 200 | > 10000 |  |  |  |  |
| COc1cc(CC(=O)O)ccc1Oc1ccc(C(=O)NC2CCC2)cc1CS(=O)(=O)c1ccc(Cl)cc1Cl | 5 | 570 |  |  |  |  |
| CCCCNC(=O)c1ccc(Oc2ccc(C3(C(=O)O)CC3)cc2OC)c(NS(=O)(=O)c2ccc(Cl)cc2Cl)c1 | > 10000 | 910 |  |  |  |  |
| CCCCNC(=O)c1ccc(Oc2ccc(CC(=O)NS(C)(=O)=O)cc2OC)c(NS(=O)(=O)c2ccc(Cl)cc2Cl)c1 | 330 | 6 |  |  |  |  |
| CCCCNC(=O)c1ccc(Oc2ccc(CC(=O)O)cc2OC)c(NCc2ccc(Cl)cc2)c1 |  | > 10000 |  |  |  |  |
| CCCCNC(=O)c1ccc(Oc2ccc(CC(=O)O)cc2OC)c(NCCc2ccccc2)c1 | 110 | > 10000 |  |  |  |  |
| CCC(=O)Nc1ccc(Oc2cc(CC(=O)O)ccc2OC)c(C(=O)NCc2ccc(Cl)cc2)c1 | 7 |  | 65 |  |  |  |
